# Assay results from ChEMBL document CHEMBL1629663, “Postantibiotic effects of telavancin against 16 gram-positive organisms” (Antimicrob Agents Chemother, 2009).
# What was measured:
# Streptococcus agalactiae = assay: Antimicrobial activity against Streptococcus agalactiae HMC 5 assessed as post-antibiotic effect at 10 times MIC pre-exposed to Telavancin for 1 hr by plate counting method; assay type: functional
# Summary of the method: (§1)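 Organisms were suspended in Mueller-Hinton broth from overnight blood agar colonies at about 5 × 10^6 CFU/ml. Cultures were exposed to telavancin at 10× MIC for 1 h at 35°C in a shaking water bath, then diluted 1:1,000 to remove the drug, with an untreated growth control. Viable counts were taken before exposure, at 0 h, then every 2 h until McFarland no. 1 turbidity. PAE = T − C, the time to a 1 log10 rise. Two experiments.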
# Staphylococcus aureus [1] = assay: Antimicrobial activity against heterogenous vancomycin-intermediate-, methicillin-resistant Staphylococcus aureus 618 assessed as time required to induce sub-MIC effect at 0.2 times MIC exposed for 2 hrs by plate counting method; assay type: functional
# Summary of the method: (§2)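 SME, viable plate count method: no prior drug exposure. About 5 × 10^6 CFU/ml in Mueller-Hinton broth at 35°C received 0.2, 0.3 or 0.4× MIC, alongside a drug-free tube. Counts were taken at the start, then every 2 h until McFarland no. 1 turbidity, as log10 CFU/ml against time. Two separate experiments, each with a new inoculum.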
# Staphylococcus aureus [2] = assay: Antimicrobial activity against vancomycin-susceptible-, methicillin-resistant Staphylococcus aureus 1130 assessed as time required to induce sub-MIC effect at 0.3 times MIC exposed for 2 hrs by plate counting method; assay type: functional
# Summary of the method: (§3)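 Sub-MIC effect: cultures not preexposed to drug were diluted and handled as in the PA-SME procedure in Mueller-Hinton broth with final 0.2, 0.3 or 0.4× MIC, plus a drug-free control. Viable plate counts were taken every 2 h until McFarland 1 turbidity. Duration was derived from growth curves. Two experiments were run, each with a new inoculum.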
# Staphylococcus aureus [3] = assay: Antimicrobial activity against vancomycin-susceptible-, methicillin-resistant Staphylococcus aureus 1307 assessed as time required to induce sub-MIC effect at 0.3 times MIC exposed for 2 hrs by plate counting method; assay type: functional; summary of the method: as §3
# Staphylococcus aureus [4] = assay: Antimicrobial activity against vancomycin-intermediate-, methicillin-resistant Staphylococcus aureus 1287 assessed as time required to induce post antibiotic sub-MIC effect at 0.4 times MIC […] by plate counting method; assay type: functional
# Summary of the method: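 PAE was first induced with 10× MIC for 1 h at 35°C (inoculum about 5 × 10^6 CFU/ml, Mueller-Hinton broth) and ended by 1:1,000 dilution. Cultures were then split and given 0.2, 0.3 or 0.4× MIC, with one tube left without drug. Viable counts were taken before exposure, after dilution, then every 2 h until McFarland no. 1 turbidity. Two separate experiments, each with a new inoculum.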
# [5] = Protein binding healthy human serum; assay type: ADME, cell-free; settings: read-out: PB
# Staphylococcus aureus [6] = assay: Antimicrobial activity against heterogenous vancomycin-intermediate-, methicillin-resistant Staphylococcus aureus 873 assessed as time required to induce sub-MIC effect at 0.3 times MIC […] by plate counting method; assay type: functional; summary of the method: as §2
# Staphylococcus aureus [7] = assay: Antimicrobial activity against vancomycin-resistant-, methicillin-resistant Staphylococcus aureus 510 assessed as post-antibiotic effect at 10 times MIC pre-exposed for 1 hr by plate counting method; assay type: functional
# Summary of the method: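 Direct colony suspensions (~5 × 10^6 CFU/ml) were exposed to 10× MIC for 1 h at 35°C with shaking in Mueller-Hinton broth, then diluted 1:1,000 to remove drug. Viable plate counts were taken before exposure, at 0 h, then every 2 h until turbidity reached McFarland 1. PAE = T − C, the time for counts to rise 1 log10 versus the unexposed control. Two separate experiments were run.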
# Enterococcus faecalis [8] = assay: Antimicrobial activity against Enterococcus faecalis ATCC 29212 by microdilution method; assay type: functional
# Staphylococcus aureus [9] = assay: Antimicrobial activity against vancomycin-susceptible-, methicillin-resistant Staphylococcus aureus 1306 assessed as time required to induce sub-MIC effect at 0.4 times MIC exposed for 2 hrs by plate counting method; assay type: functional; summary of the method: as §3
# Staphylococcus aureus [10] = assay: Antimicrobial activity against vancomycin-resistant-, methicillin-resistant Staphylococcus aureus 510 assessed as time required to induce sub-MIC effect at 0.3 times MIC exposed for 2 hrs by plate counting method; assay type: functional; summary of the method: as §3
# Staphylococcus aureus [11] = assay: Antimicrobial activity against vancomycin-intermediate-, methicillin-resistant Staphylococcus aureus 1984 assessed as time required to induce post antibiotic sub-MIC effect at 0.2 times MIC pre-exposed to Telavancin for 1 hr by plate counting method
# Staphylococcus aureus [12] = assay: Antimicrobial activity against vancomycin-susceptible-, methicillin-resistant Staphylococcus aureus 1307 assessed as time required to induce post antibiotic sub-MIC effect at 0.2 times MIC pre-exposed to Telavancin […] by plate counting method; assay type: functional
# Summary of the method: (§4)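 After 1 h preexposure to 10× MIC at 35°C and 1:1,000 dilution, cultures were split, and drug was re-added to final 0.2, 0.3 or 0.4× MIC, with a drug-free tube. Viable counts were taken every 2 h until McFarland 1 turbidity. Duration was derived from log10 CFU/ml versus time curves. Two experiments were run, each with a new inoculum.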
# Staphylococcus aureus [13] = assay: Antimicrobial activity against heterogenous vancomycin-intermediate-, methicillin-resistant Staphylococcus aureus 873 assessed as time required to induce sub-MIC effect at 0.2 times MIC […] by plate counting method; assay type: functional; summary of the method: as §2
# Staphylococcus aureus [14] = assay: Antimicrobial activity against heterogenous vancomycin-intermediate-, methicillin-resistant Staphylococcus aureus 873 by microdilution method; assay type: functional
# Streptococcus pyogenes [15] = assay: Antimicrobial activity against Streptococcus pyogenes HMC 414 assessed as post-antibiotic effect at 10 times MIC pre-exposed to Telavancin for 1 hr by plate counting method; assay type: functional; summary of the method: as §1
# Streptococcus pyogenes [16] = assay: Antimicrobial activity against Streptococcus pyogenes HMC 414 assessed as time required to induce post antibiotic sub-MIC effect at 0.3 times MIC exposed for […] by plate counting method; assay type: functional
# Summary of the method: (§5)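 Mueller-Hinton broth cultures of about 5 × 10^6 CFU/ml were pre-exposed to telavancin at 10× MIC for 1 h at 35°C, then diluted 1:1,000. Telavancin was re-added to final 0.2, 0.3 or 0.4× MIC, alongside a drug-free tube. Viable counts were taken before exposure, after dilution, then every 2 h until McFarland no. 1 turbidity. Duration comes from log10 CFU/ml-versus-time plots; two separate experiments with fresh inocula.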
# Enterococcus faecalis [17] = assay: Antimicrobial activity against Enterococcus faecalis HMC 571 assessed as time required to induce sub-MIC effect at 0.2 times MIC exposed for 2 hrs by plate counting method; assay type: functional
# Summary of the method: (§6)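 Unexposed Mueller-Hinton broth cultures (about 5 × 10^6 CFU/ml, 35°C) were handled as in the PA-SME set but without the 10× MIC pre-exposure. They were diluted 1:1,000, then given telavancin at final 0.2, 0.3 or 0.4× MIC, with a drug-free control. Viable counts were taken every 2 h until McFarland no. 1 turbidity. Effect duration comes from log10 CFU/ml-time plots; two separate experiments with new inocula.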
# Staphylococcus aureus [18] = assay: Antimicrobial activity against vancomycin-susceptible-, methicillin-resistant Staphylococcus aureus ATCC 33591 assessed as time required to induce post antibiotic sub-MIC effect at 0.4 times MIC […] by plate counting method; assay type: functional; summary of the method: as §4
# Enterococcus faecium [19] = assay: Antimicrobial activity against Enterococcus faecium HMC 588 assessed as time required to induce sub-MIC effect at 0.2 times MIC exposed for 2 hrs by plate counting method; assay type: functional; summary of the method: as §6
# Enterococcus faecium [20] = assay: Antimicrobial activity against Enterococcus faecium HMC 588 assessed as time required to induce post antibiotic sub-MIC effect at 0.3 times MIC […] by plate counting method; assay type: functional; summary of the method: as §5
smiles,measurement,setting,value
CCCCCCCCCCNCCN[C@@]1(C)C[C@H](O[C@H]2[C@H](Oc3c4cc5cc3Oc3ccc(cc3Cl)[C@@H](O)[C@@H](NC(=O)[C@@H](CC(C)C)NC)C(=O)N[C@@H](CC(N)=O)C(=O)N[C@H]5C(=O)N[C@H]3C(=O)N[C@H](C(=O)N[C@H](C(=O)O)c5cc(O)c(CNCP(=O)(O)O)c(O)c5-c5cc3ccc5O)[C@H](O)c3ccc(c(Cl)c3)O4)O[C@H](CO)[C@@H](O)[C@@H]2O)O[C@@H](C)[C@H]1O [TELAVANCIN],PAE,Streptococcus agalactiae,0.4 h
same,PAE,Staphylococcus aureus [1],0.3 h
same,PAE,Staphylococcus aureus [2],2 h
same,PAE,Staphylococcus aureus [3],2.6 h
same,PAE,Staphylococcus aureus [4],> 10 h
same,fraction unbound,[5],≤ 0.1
same,PAE,Staphylococcus aureus [6],0.5 h
same,PAE,Staphylococcus aureus [7],1.3 h
same,MIC,Enterococcus faecalis [8],0.25 µg/mL
same,PAE,Staphylococcus aureus [9],6 h
same,PAE,Staphylococcus aureus [10],2.3 h
same,PAE,Staphylococcus aureus [11],6.8 h
same,PAE,Staphylococcus aureus [12],6 h
same,PAE,Staphylococcus aureus [13],0 h
same,MIC,Staphylococcus aureus [14],0.12 µg/mL
same,PAE,Streptococcus pyogenes [15],6.1 h
same,PAE,Streptococcus pyogenes [16],> 10.7 h
same,PAE,Enterococcus faecalis [17],0.1 h
same,PAE,Staphylococcus aureus [18],> 10 h
same,PAE,Enterococcus faecium [19],1.2 h
same,PAE,Enterococcus faecium [20],8.9 h
